The results in this text go back to ChEMBL document CHEMBL3272173, “Synthesis and biological activity of peptide antagonists of luliberin (luteinizing hormone-releasing hormone)” (J Med Chem, 1979).

The target in series [1] is T1, Gonadotropin-releasing hormone receptor (Rattus norvegicus) (UniProt P30969).
T1 sequence (whole entry): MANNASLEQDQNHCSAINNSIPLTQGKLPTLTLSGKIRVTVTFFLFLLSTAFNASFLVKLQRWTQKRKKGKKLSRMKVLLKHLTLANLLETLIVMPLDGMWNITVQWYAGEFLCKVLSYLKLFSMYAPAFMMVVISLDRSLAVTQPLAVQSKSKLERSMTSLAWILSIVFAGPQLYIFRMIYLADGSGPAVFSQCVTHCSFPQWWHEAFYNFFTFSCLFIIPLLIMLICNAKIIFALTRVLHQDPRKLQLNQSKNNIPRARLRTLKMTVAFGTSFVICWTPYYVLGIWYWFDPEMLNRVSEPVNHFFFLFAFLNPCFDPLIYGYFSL
Briefly: In vitro antagonist activity at GNRHR in CD rat anterior pituitary gland assessed as inhibition of LH-RH-stimulated LH release at compound to LH-RH molar ratio of 500 after 4 hrs by radioimmunoassay. To be noted: concentration not given here. An outline of the steps:
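Anterior pituitaries from diestrus CD rats (200-250 g) were dissociated enzymatically (collagenase, hyaluronidase, then Viokase). Cells were cultured 4 days at 1.67 × 10^5 cells/mL in DME with 10% horse serum and 2.5% fetal calf serum, then washed serum-free. Duplicate cultures received LH-RH (2-5 × 10^-10 M) with a single analogue concentration in serum-free DME for 4 h at 37 °C. LH in the medium was measured by RIA and reported as % inhibition of LH-RH-stimulated release.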

The subject of series [2] is Rattus norvegicus. Description: Antiovulatory activity in CD rat assessed as blockade of ovulation at 0.3 mg, sc administered as six doses at 1200, 1230, 1300, 1350, 1400 and 1450 hrs during proestrus stage measured during estrus stage by dissecting microscopic analysis. The class given is functional. An outline of the steps: (§1)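 Cycling Charles River CD rats were given six subcutaneous injections of analogue in 0.1 mL propylene glycol on the afternoon of proestrus, and controls received vehicle alone. Rats were killed the next morning (estrus). Ovulating animals were scored and ova in the oviducts were counted under a dissecting microscope.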

The subject of series [3] is Rattus norvegicus. Briefly: Antiovulatory activity in sc dosed CD rat assessed as blockade of ovulation administered as six doses at 1200, 1230, 1300, 1350, 1400 and 1450 hrs during proestrus stage measured during estrus stage by dissecting microscopic analysis. The class given is functional. An outline of the steps: as §1
For series [4], the target named is T1, Gonadotropin-releasing hormone receptor (Rattus norvegicus). Briefly: In vitro antagonist activity at GNRHR in CD rat anterior pituitary gland assessed as ratio of molar concentration of compound to LH-RH for inhibition of LH-RH-stimulated LH release after 4 hrs by radioimmunoassay. An outline of the steps: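 Monolayers were cultured 4 days from dissociated anterior pituitary cells of diestrus CD rats. They were exposed in duplicate to LH-RH (2-5 × 10^-10 M) plus multiple analogue concentrations in serum-free DME for 4 h at 37 °C. LH in the medium was measured by radioimmunoassay. The ED50 molar ratio is the analogue:LH-RH molar ratio giving 50% inhibition of LH-RH-stimulated LH release.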

For series [5], the system named is Rattus norvegicus. Briefly: Antiovulatory activity in CD rat assessed as blockade of ovulation at 0.1 mg, sc administered as six doses at 1200, 1230, 1300, 1350, 1400 and 1450 hrs during proestrus stage measured during estrus stage by dissecting microscopic analysis. Type of series: functional. An outline of the steps:
as §1

Series [6] is described as follows: Solubility of the compound in 0.9% sodium chloride. The class given is physicochemical.
A short description of series [7]: Solubility of the compound in water. Type of series: physicochemical.
Series [8] concerns Rattus norvegicus. Briefly: Antiovulatory activity in CD rat assessed as blockade of ovulation at 10 mg, sc administered as six doses at 1200, 1230, 1300, 1350, 1400 and 1450 hrs during proestrus stage measured during estrus stage by dissecting microscopic analysis. The class given is functional. An outline of the steps:
as §1

As for `CC(C)C[C@H](NC(=O)[C@@H](Cc1ccccc1)NC(=O)[C@H](Cc1ccc(O)cc1)NC(=O)[C@H](CO)NC(=O)[C@H](Cc1c[nH]c2ccccc12)NC(=O)[C@@H](Cc1ccccc1)NC(=O)[C@@H]1CCC(=O)N1)C(=O)N[C@@H](CCCNC(=N)N)C(=O)N1CCC[C@H]1C(=O)NCC(N)=O.Cl`, the inhibition in series [1] amounted to 98%. Moreover, in the series with Rattus norvegicus [2], the “inhibition (INH)” value turned out to be 100%. Besides, the values for the ED50 (in the series on Rattus norvegicus [3]; in series [4]) were 0.1 mg and 76 molar ratio, respectively.

Turning to `CC(=O)O.CC(C)C[C@H](NC(=O)[C@@H](Cc1c[nH]c2ccccc12)NC(=O)[C@H](Cc1ccc(O)cc1)NC(=O)[C@H](CO)NC(=O)[C@H](Cc1c[nH]c2ccccc12)NC(=O)[C@H](COCc1ccccc1)NC(=O)OC(C)(C)C)C(=O)N[C@@H](CCCNC(=N)N)C(=O)N1CCC[C@H]1C(=O)NCC(N)=O`, the “inhibition (INH)” value in the series with Rattus norvegicus [5] was found to be 100%. Moreover, the ED50 with Rattus norvegicus [3] is recorded as 0.05 mg. The solubility in series [6] was 16 µg/mL; in series [7], 3000 µg/mL.

Take `CCNC(=O)[C@@H]1CCCN1C(=O)[C@H](CCCNC(=N)N)NC(=O)[C@H](CC(C)C)NC(=O)[C@@H](Cc1ccccc1)NC(=O)[C@H](Cc1ccc(O)cc1)NC(=O)[C@H](CO)NC(=O)[C@H](Cc1c[nH]c2ccccc12)NC(=O)[C@H](CCC(N)=O)NC(=O)OCc1ccccc1.Cl`: in the series on Rattus norvegicus [3], the ED50 is on record as above 10 mg. In addition, in the series with Rattus norvegicus [8], the “inhibition (INH)” value is reported as 0%.
